Calls of active or inactive are those of the source.
Columns and labels:
Rattus norvegicus [1] = assay: Induction of mechanical allodynia in Sprague-Dawley rat assessed as decrease in withdrawal threshold at 100 ng administered as intraplantar injection by Von Frey assay relative to control; set-up: scale not given: the % may be the effect or the level left; details: in vivo, other
Summary of the method: (§1)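 Naive male Sprague Dawley rats, n = 6; methyl esters given by intraplantar injection in 1:9 EtOH/saline. Mechanical withdrawal thresholds measured with an electronic von Frey aesthesiometer over a time course, ipsilateral and contralateral paws. Data analysed by two-way ANOVA with Holm-Sidak post hoc test.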

[2] = target: T1, Prostaglandin G/H synthase 2 (Homo sapiens) (UniProt P35354); details: at 100 µM
T1 sequence (whole entry): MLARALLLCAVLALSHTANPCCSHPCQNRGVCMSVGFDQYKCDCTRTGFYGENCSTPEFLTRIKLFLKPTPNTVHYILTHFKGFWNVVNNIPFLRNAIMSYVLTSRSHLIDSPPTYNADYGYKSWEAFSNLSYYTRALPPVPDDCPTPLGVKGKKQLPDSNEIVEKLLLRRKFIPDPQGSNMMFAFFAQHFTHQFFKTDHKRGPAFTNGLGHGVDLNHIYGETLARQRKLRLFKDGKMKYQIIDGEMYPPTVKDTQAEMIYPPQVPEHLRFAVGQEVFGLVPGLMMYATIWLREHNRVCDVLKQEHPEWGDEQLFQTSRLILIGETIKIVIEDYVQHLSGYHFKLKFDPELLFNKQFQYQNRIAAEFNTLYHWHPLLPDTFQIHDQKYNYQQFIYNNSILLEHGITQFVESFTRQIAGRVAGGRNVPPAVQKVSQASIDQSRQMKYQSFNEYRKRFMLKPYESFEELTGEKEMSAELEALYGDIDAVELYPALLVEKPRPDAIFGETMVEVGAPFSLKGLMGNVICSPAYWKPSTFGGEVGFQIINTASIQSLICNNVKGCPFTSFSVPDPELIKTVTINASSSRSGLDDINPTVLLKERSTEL

[3] = target: Transient receptor potential cation channel subfamily V member 1 (Mus musculus) (UniProt Q704Y3); assay: Agonist activity at recombinant mouse TRPV1 expressed in HEK293 cells assessed as increase in calcium influx at 10 uM measured for 380 sec by Fluo-4 dye based FLIPR assay; type: cell-based
Transient receptor potential cation channel subfamily V member 1 (Mus musculus), sequence (Q704Y3 whole entry): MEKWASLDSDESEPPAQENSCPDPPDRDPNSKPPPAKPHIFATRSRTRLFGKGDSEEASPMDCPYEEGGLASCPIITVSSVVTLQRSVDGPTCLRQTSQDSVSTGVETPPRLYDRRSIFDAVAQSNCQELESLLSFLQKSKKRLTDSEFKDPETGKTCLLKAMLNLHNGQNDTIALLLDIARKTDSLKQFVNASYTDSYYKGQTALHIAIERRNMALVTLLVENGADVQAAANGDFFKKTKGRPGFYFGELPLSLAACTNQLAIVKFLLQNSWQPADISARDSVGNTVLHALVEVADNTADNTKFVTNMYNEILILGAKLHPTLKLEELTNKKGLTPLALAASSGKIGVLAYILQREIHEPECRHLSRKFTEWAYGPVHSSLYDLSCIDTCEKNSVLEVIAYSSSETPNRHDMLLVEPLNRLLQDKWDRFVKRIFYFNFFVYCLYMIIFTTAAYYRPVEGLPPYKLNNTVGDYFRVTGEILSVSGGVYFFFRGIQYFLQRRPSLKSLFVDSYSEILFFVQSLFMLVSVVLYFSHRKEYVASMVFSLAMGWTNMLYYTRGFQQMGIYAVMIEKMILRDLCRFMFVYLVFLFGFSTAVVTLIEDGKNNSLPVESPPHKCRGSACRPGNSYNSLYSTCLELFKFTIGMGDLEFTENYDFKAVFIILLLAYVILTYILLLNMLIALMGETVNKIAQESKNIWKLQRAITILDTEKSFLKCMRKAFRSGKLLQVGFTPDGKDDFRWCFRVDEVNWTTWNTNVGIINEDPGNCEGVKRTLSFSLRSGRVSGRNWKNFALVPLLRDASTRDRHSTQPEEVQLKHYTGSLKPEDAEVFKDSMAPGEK
Summary of the method: (§2)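 mTRPV1-transfected HEK293 cells; Ca2+ influx followed over time and quantified as area under the curve; capsaicin as positive control. Experiments repeated twice, each in triplicate.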

[4] = target: T2, Prostaglandin G/H synthase 1 (Ovis aries) (UniProt P05979); assay: Inhibition of ovine COX1 at 100 uM using arachidonic acid as substrate after 2 mins by fluorometric substrate-based fluorescence assay relative to control
T2 sequence (whole entry): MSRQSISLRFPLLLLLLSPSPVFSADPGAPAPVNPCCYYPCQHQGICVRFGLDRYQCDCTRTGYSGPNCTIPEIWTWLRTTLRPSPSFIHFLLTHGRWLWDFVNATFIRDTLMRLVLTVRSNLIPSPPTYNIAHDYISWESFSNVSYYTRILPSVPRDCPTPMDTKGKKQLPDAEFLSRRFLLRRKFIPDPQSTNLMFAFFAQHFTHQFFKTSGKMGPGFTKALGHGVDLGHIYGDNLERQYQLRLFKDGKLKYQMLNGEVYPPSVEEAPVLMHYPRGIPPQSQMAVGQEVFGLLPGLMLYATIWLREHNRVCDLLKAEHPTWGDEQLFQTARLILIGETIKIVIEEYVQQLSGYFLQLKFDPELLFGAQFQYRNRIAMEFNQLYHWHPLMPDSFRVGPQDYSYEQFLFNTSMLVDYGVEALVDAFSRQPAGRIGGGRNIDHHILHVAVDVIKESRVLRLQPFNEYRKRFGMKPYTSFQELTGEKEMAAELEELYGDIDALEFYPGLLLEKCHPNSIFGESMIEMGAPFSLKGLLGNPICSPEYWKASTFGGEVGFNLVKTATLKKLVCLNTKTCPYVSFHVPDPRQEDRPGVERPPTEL

Rattus norvegicus [5] = assay: Induction of mechanical allodynia in Sprague-Dawley rat assessed as decrease in withdrawal threshold at 1 ug administered as intraplantar injection measured up to 150 mins post dose by Von Frey assay; set-up: scale not given: the % may be the effect or the level left; details: in vivo, other, 2.5 h; summary of the method: as §1
Rattus norvegicus [6] = assay: Induction of mechanical allodynia in Sprague-Dawley rat assessed as decrease in ipsilateral hind paw withdrawal threshold administered as intraplantar injection measured up to 150 mins post dose by Von Frey assay; details: in vivo, other, 2.5 h; summary of the method: as §1
Rattus norvegicus [7] = assay: Induction of mechanical allodynia in Sprague-Dawley rat assessed as decrease in contralateral hind paw withdrawal threshold at 3 ug administered as intraplantar injection measured up to 150 mins post dose by Von Frey assay; details: in vivo, other, 2.5 h; summary of the method: as §1
[8] = target: Transient receptor potential cation channel subfamily V member 1 (Mus musculus) (UniProt Q704Y3); assay: Agonist activity at recombinant mouse TRPV1 expressed in HEK293 cells assessed as increase in calcium influx up to 10 uM measured for 380 sec by Fluo-4 dye based FLIPR assay; type: cell-based; summary of the method: as §2

Compound	Activity (Rattus norvegicus [1]) [%]	inhibition [2] [%]	Activity [3]	inhibition [4] [%]	Activity (Rattus norvegicus [5])	Activity (Rattus norvegicus [6])	Activity (Rattus norvegicus [7])	Activity [8]
CCCCC[C@H](O)/C=C/[C@H]1[C@H](O)CC(=O)[C@@H]1C/C=C\CCCC(=O)O [DINOPROSTONE]	60	–	–	–	–	–	–	–
O=C(O)CC/C=C\C/C=C\C/C=C\C/C=C\C/C=C\C/C=C\CCO	–	1	Active	38.1	Non-Toxic	–	–	–
O=C(O)CCC/C=C\C/C=C\C/C=C\C/C=C\CCCCCO	–	0	–	27.5	30%	Dose-dependent effect	Non-Toxic	inactive
O=C(O)CCC/C=C\C/C=C\C/C=C\C/C=C\C/C=C\CCO	–	0	Active	37.1	Non-Toxic	–	–	–

From ChEMBL document CHEMBL4000209, “Chemical synthesis and biological evaluation of ω-hydroxy polyunsaturated fatty acids” (Bioorg Med Chem Lett, 2017)
